{"source": "paper PMC3607822", "about": "(The Journal of General Physiology, 2013)", "key": {"CNG channels": {"test_system": "CNG channels", "conditions": "ref Fodor et al., 1997; cited from earlier work"}, "CNGA1 homomeric channels": {"biological_target": "CNGA1 homomeric channels (Bos taurus, UniProt Q00194)", "sequence (Q00194 whole entry)": "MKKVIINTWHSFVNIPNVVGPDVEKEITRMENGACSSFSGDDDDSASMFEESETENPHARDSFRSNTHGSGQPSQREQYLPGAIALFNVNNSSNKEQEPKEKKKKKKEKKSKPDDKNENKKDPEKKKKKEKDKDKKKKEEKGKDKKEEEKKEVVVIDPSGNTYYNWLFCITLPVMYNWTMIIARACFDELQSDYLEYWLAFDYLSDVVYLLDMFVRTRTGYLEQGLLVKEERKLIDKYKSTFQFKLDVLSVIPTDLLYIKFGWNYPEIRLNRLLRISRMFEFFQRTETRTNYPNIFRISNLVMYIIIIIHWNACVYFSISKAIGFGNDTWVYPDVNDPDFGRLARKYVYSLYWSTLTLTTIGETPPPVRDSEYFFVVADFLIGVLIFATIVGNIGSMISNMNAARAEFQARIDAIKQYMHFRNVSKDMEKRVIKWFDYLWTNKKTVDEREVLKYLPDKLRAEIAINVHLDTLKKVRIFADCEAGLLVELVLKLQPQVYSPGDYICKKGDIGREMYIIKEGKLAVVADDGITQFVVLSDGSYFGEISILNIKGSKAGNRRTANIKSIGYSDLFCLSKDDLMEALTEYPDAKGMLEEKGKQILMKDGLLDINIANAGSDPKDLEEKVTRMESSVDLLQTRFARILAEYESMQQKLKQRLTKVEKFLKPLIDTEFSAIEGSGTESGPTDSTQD", "assay": "Inside-out patch clamp, homomeric CNGA1", "type": "biochemical, bovine", "conditions": "PIP3 or PIP2 application"}, "[1]": {"biological_target": "T1, human CNGA3 wild-type homomeric channels (Homo sapiens, UniProt Q16281)", "T1 sequence (Q16281 1-694)": "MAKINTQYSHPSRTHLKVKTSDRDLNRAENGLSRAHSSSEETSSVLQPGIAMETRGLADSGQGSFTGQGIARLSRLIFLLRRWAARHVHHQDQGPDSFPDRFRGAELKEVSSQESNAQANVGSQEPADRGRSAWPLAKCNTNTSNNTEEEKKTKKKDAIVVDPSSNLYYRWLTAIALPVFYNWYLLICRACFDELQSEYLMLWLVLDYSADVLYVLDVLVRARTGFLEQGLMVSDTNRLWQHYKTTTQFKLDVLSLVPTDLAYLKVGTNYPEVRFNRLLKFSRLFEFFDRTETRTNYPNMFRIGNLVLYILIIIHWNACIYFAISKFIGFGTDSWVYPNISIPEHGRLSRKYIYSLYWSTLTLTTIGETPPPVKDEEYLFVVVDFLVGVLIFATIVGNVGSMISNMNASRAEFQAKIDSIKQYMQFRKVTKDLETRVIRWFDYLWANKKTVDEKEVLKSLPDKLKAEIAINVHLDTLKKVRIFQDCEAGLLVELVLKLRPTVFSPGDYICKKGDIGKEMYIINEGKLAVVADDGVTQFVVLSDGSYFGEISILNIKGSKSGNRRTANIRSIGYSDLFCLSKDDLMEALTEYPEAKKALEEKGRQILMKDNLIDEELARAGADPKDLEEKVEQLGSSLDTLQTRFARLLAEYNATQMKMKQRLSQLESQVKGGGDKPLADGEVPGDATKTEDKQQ", "assay": "Inside-out patch clamp, homomeric CNGA3 wild type expressed in X. laevis oocytes", "type": "biochemical"}, "[2]": {"biological_target": "T2, CNGA3 P99L, A105P (PA-LP) channels (Homo sapiens, UniProt Q16281, A105P/P99L)", "T2 sequence (Q16281 1-694 P99L/A105P)": "T1 sequence (Q16281 1-694) with P99L, A105P", "assay": "Inside-out patch clamp, CNGA3 P99L, A105P", "type": "biochemical", "conditions": "after PIP3 or PIP2 application"}, "[3]": {"biological_target": "T3, heteromeric CNGA3+CNGB3 channels (Homo sapiens, UniProt Q16281+Q9NQW8)", "T3 sequence (Q16281 1-694)": "T1 sequence (Q16281 1-694)", "T3 sequence (Q9NQW8 1-809)": "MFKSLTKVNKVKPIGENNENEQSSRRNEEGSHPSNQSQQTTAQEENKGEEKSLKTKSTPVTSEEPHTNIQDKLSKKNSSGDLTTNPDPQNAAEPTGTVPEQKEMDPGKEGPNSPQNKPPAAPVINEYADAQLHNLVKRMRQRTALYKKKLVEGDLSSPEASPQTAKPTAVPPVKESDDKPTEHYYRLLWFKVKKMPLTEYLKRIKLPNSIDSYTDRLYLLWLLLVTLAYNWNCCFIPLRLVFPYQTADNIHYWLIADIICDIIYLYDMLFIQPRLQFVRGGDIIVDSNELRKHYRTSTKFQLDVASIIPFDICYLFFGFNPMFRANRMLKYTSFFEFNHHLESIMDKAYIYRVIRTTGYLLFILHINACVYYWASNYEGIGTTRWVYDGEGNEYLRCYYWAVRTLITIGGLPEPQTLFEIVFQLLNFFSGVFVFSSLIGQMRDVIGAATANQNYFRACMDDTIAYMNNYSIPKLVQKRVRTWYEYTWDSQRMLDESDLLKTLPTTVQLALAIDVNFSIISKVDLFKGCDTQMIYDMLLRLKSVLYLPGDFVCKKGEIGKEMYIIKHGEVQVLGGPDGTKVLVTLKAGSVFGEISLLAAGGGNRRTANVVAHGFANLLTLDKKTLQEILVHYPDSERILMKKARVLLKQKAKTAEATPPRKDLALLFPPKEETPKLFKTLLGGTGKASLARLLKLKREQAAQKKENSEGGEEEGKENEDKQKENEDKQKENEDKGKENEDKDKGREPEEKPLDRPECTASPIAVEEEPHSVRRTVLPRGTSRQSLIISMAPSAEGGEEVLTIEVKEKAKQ", "assay": "Inside-out patch clamp, heteromeric CNGA3+CNGB3", "type": "biochemical"}, "[4]": {"biological_target": "T4, A3-N7R-A,RR-QQ+B3 channels (Homo sapiens, UniProt Q16281+Q9NQW8, R101A/R103A/R643Q/R646Q/R72A/R75A/R81A/R82A/R86A)", "T4 sequence (Q16281 1-694 R72A/R75A/R81A/R82A/R86A/R101A/R103A/R643Q/R646Q)": "T1 sequence (Q16281 1-694) with R72A, R75A, R81A, R82A, R86A, R101A, R103A, R643Q, R646Q", "T4 sequence (Q9NQW8 1-809)": "T3 sequence (Q9NQW8 1-809)", "assay": "Inside-out patch clamp, A3-N7R-A,RR-QQ+B3", "type": "biochemical", "conditions": "10 µM PIP2 or 1 µM PIP3", "in_short": "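Subunit cRNAs (~20 ng, B in excess over A) injected into stage IV Xenopus oocytes; inside-out patches 2–7 d later, 20–22°C, symmetric 130 mM NaCl, 0.2 mM EDTA, 3 mM Hepes pH 7.2. Heteromer formation checked by 25 µM l-cis-diltiazem with 1 mM cGMP. diC8 phosphoinositides applied intracellularly in phosphatase-inhibitor cocktail. cGMP dose–response at +80 mV, leak-subtracted, Hill fit before/after for K1/2; mean ± SEM.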"}, "[5]": {"conditions": "mean, after 1 µM PIP3 or 10 µM PIP2"}, "[6]": {"conditions": "representative patch, after PIP3 or PIP2"}}, "note": "Positions count from the first letter of the chain named.", "data": [{"molecule": "CCCCNc1ccc(C(=O)OCCN(C)C)cc1", "note": "[tetracaine]", "values": [{"measurement": "greater affinity for closed compared with open channels", "setting": "CNG channels", "result": "~1,000 fold"}]}, {"molecule": "phosphatidylinositol (4,5)-biphosphate [PIP2]", "values": [{"measurement": "effect on relative cAMP efficacy", "setting": "CNGA1 homomeric channels", "result": "decreased relative cAMP efficacy"}, {"measurement": "effect on maximal cGMP current", "setting": "[1]; 1 mM cGMP", "result": "not significantly altered"}, {"measurement": "K1/2 cAMP after phosphoinositide", "setting": "[1]; apparent cAMP affinity after PIP3 or PIP2 application", "result": "1.13 ± 0.04", "unit": "mM"}, {"measurement": "Hill coefficient h after phosphoinositide", "setting": "[2]", "result": 1.7}, {"measurement": "K1/2 cGMP after phosphoinositide", "setting": "[2]", "result": "8.7 ± 0.4", "unit": "µM"}, {"measurement": "effect on currents elicited by 5 µM cGMP", "setting": "[3]; 1 µM PIP3 or 10 µM PIP2", "result": "attenuated the currents"}, {"measurement": "Imax cAMP/cGMP after phosphoinositide", "setting": "[3]; after PIP2 or PIP3 application", "result": "0.27 ± 0.02"}, {"measurement": "Hill coefficient h after phosphoinositide", "setting": "[3]; [5]", "result": 1.6}, {"measurement": "K1/2 cGMP after phosphoinositide", "setting": "[3]; [5]", "result": "23.4 ± 1.8", "unit": "µM"}, {"measurement": "Hill coefficient h after phosphoinositide", "setting": "[3]; [6]", "result": 1.6}, {"measurement": "K1/2 cGMP after phosphoinositide", "setting": "[3]; [6]", "result": 24.5, "unit": "µM"}, {"measurement": "Imax cGMP compared with initial values", "setting": "[3]; saturating cGMP, after 1 µM PIP3 or 10 µM PIP2", "result": "85.3 ± 3.7", "unit": "%"}, {"measurement": "regulation of apparent cGMP affinity", "setting": "[4]", "result": "insensitive to regulation"}]}, {"molecule": "poly-lysine", "values": [{"measurement": "Imax cAMP/cGMP after poly-lysine", "setting": "[1]; poly-lysine applied to control patches (no exogenous PIPn)", "result": "0.10 ± 0.01"}]}, {"molecule": "C=C1[C@@H](C)[C@H]2[C@H](Cc3ccccc3)NC(=O)[C@]23[C@H](OC(C)=O)/C=C/[C@@](C)(O)C(=O)[C@@H](C)C/C=C/[C@H]3[C@@H]1O", "note": "[cyto D, cytochalasin D]", "values": [{"measurement": "effect on cAMP efficacy", "setting": "[1]; 10 µM cyto D applied to inside-out patches", "result": "decrease in cAMP efficacy"}]}]}
